Screening results (PubChem BioAssay)
SR-BI HDL uptake: blocks mouse SR-BI lipid uptake from DiI-HDL | Q61009 | ldlA[mSR-BI] CHO cells, DiI-HDL uptake fluorescence, 3 h | inhibition, % at 12.5 µM | 320,000 tested, 0.96% active;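 active = mean replicate inhibition of at least 70% and a set share of replicates each scoring 70 or more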
Lipid droplet: hepatic lipid droplet formation modulation. AID 1656. AML12 mouse hepatocytes, oleate lipid droplets, BODIPY imaging. inhibition, % at 6.5 µM. 240,000 tested, 0.4% active;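 active = lipid droplet intensity inhibited by at least 50%, with more than 500 cells counted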
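Assay system: AML12 mouse liver cells | Compound dosing: One dose, 6.5 µM compound | Read-out basis: Droplet intensity reduction, % inhibition | Measured by: Fluorescence imaging, 20x objective, two fields per well | Schedule: Overnight treatment with compound plus oleate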
SMARCA2 act: increases SMARCA2 function in MMTV reporter cells; MG213 cells, MMTV-luciferase reporter, dexamethasone, overnight; activation, % at 9.1 µM; 370,000 tested, 1% active; in the data active = activation above about 7.8%
CR mimetic SO: yeast age-related superoxide inhibition as caloric restriction mimetic. S. cerevisiae aged cells, superoxide DHE fluorescence; active compounds read low. superoxide response (% of plate mean), % at 10 µM. 330,000 tested, 0.18% active. AID 2690;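 active = superoxide response under a set limit, about three screen SD below normal, cut at about 65% in these data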;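 also: yeast aged for seven days with compound at 30 °C before DHE staining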
SR-BI uptake up: SR-BI HDL lipid transfer activation | CHO ldlA[mSR-BI] cells, DiI-HDL uptake fluorescence, 3 h; 100 = double the neutral-control signal | 320,000 tested, 0.096% active | activation, % at 12.5 µM;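 active = mean replicate activation of at least 60% and every replicate at or above 60%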
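System: LDL receptor-deficient CHO ldlA cells overexpressing murine SR-BI | Timing: 3 h uptake period with compound, 37 °C | Medium: HEPES-buffered (25 mM, pH 7.4) F12 plus 0.5% BSA | Dosing: Single-point compound dose | Signal: Bottom-read fluorescence, 550/595 nm | Read-out: Retained DiI signal reflecting DiI-HDL uptake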
AHR activator: activates the human aryl hydrocarbon receptor; AHR-responsive luciferase reporter cells, luminescence; activation, % at 5 µM; 320,000 tested, 2.5% active; AID 2796; in the data active = activation above about 47%
SMARCA2 conf: confirmation of SMARCA2 (BRM) function activators. shares compounds with SMARCA2 act. MG213 cells, MMTV-luciferase with dexamethasone, luminescence, overnight; MG213 cells expressing E1A, Rb sequestered; DMSO wells 0%, reference activator 100%. activation, % at 9.1 µM. 3,500 tested, 30% active. AID 652260;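 active = activation above its plate's cutoff, the mean activation of tested wells plus 3 SD, cut at about 7.9% in these data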
VP16 Luc act: GAL4-VP16 reporter activation counter-screen; 3,500 tested, 41% active; shares compounds with SMARCA2 act; activation, % at 9.1 µM; AID 686939; HEK293 GAL4-VP16 pG5luc reporter, luciferase luminescence; scaled: DMSO wells 0%, SAHA wells 100%;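 active = activation above the solvent-only control well mean plus 3 SD, averaged across control plates, cut at about 5.2% in these data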
Numbers stand for hits; – = inactive; · = no result shown. The list is not random: actives were taken first. Their share in the collection is about 4.3%.

SMILES	SR-BI HDL uptake	Lipid droplet	SMARCA2 act	CR mimetic SO	SR-BI uptake up	AHR activator	SMARCA2 conf	VP16 Luc act
CCOc1ccc(C(=O)Nc2ccc3nc(N4CCN(CC)CC4)cc(C)c3c2)cc1	–	–	–	–	–	–	·	·
COC(=O)c1ccc2nc(-c3cccc(Cl)c3)c(Cc3ccccc3C(F)(F)F)n2c1	·	·	–	·	·	·	·	·
Cc1nnc(SCC(=O)NC(=O)Nc2ccc3c(c2)OCCO3)s1	–	–	11	–	–	–	–	–
Cc1ccc(O)c(N=CC2=C(O)c3ccccc3C2=O)c1	117.7	·	8.4	–	–	78.4	18.8	13.7
COc1ccc(S(=O)(=O)N2CCOC2CNC(=O)C(=O)NCCCn2ccnc2)cc1OC (stereo unspecified)	–	–	–	–	–	–	·	·
CC(=O)NCCc1ccc(C(=O)COC(=O)c2cccs2)cc1	·	·	8.6	·	·	·	9.8	–
COc1ccccc1N1CCN(C(=O)C2CCN(C(=O)c3ccccc3Cl)CC2)CC1	–	–	8.2	–	–	·	–	–
COc1ccc(CCNc2ncccc2C#N)cc1OC	–	–	10	–	–	–	–	9.6
COc1ccc(/C=N/Nc2cc(C)nc3ccc(Br)cc23)cc1	–	–	9.4	–	–	71	–	–
Cc1cc(Oc2cccnc2)ccc1NC(=O)Cc1c(C)[nH]c2ccccc12	·	·	–	·	·	·	·	·
CCC(C)C(=O)Nc1ccc([N+](=O)[O-])cc1OC (stereo unspecified)	–	–	–	–	–	–	·	·
CCC(C(=O)NNC(=O)c1cnccn1)c1ccccc1 (stereo unspecified)	–	–	8.1	–	–	–	–	–
CCOC(=O)CC[C@H]1CC[C@]2(CCCN(S(=O)(=O)C3CCCCC3)C2)O1	·	·	–	·	·	·	·	·
CC(C)c1ccc(C2N3CC4([N+](=O)[O-])CN2CC([N+](=O)[O-])(C3)C4(C)C)cc1 (stereo unspecified)	–	–	13.0	–	–	–	–	–
CC(C)NC(=O)C1CCN(c2cncnc2)CC1	·	·	–	·	·	·	·	·
O=C(CNC(=O)C1CC1)Nc1ccc(F)c(F)c1F	–	·	–	–	–	–	·	·
CCC/C(=N\NC(=O)C1CC1)c1ccc(Br)cc1	–	–	–	–	–	–	·	·
Cc1cc(C)nc(NC(=O)c2ccc(C)c(C)c2)n1	–	·	–	–	–	–	·	·
O=C(CCc1ccccc1-c1ccccc1CCNC(=O)COCc1ccccc1)NCc1ccccc1	·	·	–	·	·	·	·	·
O=C(OC1CCOC1=O)c1ccc2ncsc2c1 (stereo unspecified)	–	–	11.7	–	–	–	–	–
COc1ccc(/C=N/NC(=O)OC(C)(C)C)cc1OC	–	–	8.4	–	–	–	–	–
O=C(N/N=C/c1ccccc1)c1cccc2ccccc12	–	·	–	–	–	–	·	·
COc1ccc2nc(C)cc(N/N=C/c3cccc(OC)c3O)c2c1	–	–	27	–	–	111	20	–
CCOc1ncccc1C(=O)Nc1ccc2c(C)cc(=O)oc2c1	–	–	–	–	–	–	·	·
Oc1cccc2ccc(/C=C/c3cccs3)nc12	–	–	12.9	–	–	70.3	–	22.5
SMILES	SR-BI HDL uptake	Lipid droplet	SMARCA2 act	CR mimetic SO	SR-BI uptake up	AHR activator	SMARCA2 conf	VP16 Luc act
CC(C)(C)N(Cc1cn(Cc2ccccc2)nn1)S(=O)(=O)c1ccc(F)cc1Br	·	·	–	·	·	·	·	·
O=C(COc1ccc(-n2cnnn2)cc1)Nc1cccc(Cl)c1Cl	–	–	8.1	–	–	–	–	–
COc1ccc(-c2cc(C3CC3)nc(SCC(=O)c3cccs3)c2C#N)cc1	–	–	–	–	–	–	·	·
CCOC(=O)c1ccc(-c2ccc(/C=N/NC(=O)c3cncc(Br)c3)o2)cc1	·	–	–	–	·	–	·	·
C=CCN1C(=O)[C@H](CC(=O)NCCc2ccccc2OC)[C@@]2(C(=O)OCC)CCCC=C12	·	·	–	·	·	·	·	·
CCOc1ccc(CCN2C(=O)C3C4CCC(O4)C3C2=O)cc1OCC (stereo unspecified)	–	·	10	–	–	–	–	–
COc1ccc(N/C(C)=C/C(=S)Nc2ccccc2)cc1	–	–	11.5	–	–	–	–	–
O=C(NC1CCCCCCC1)c1ccc(F)cc1	–	·	12	–	–	–	12	7.5
O=C(NCCCN1CCCC1)c1ccc(CS(=O)(=O)c2ccc(Br)cc2)o1	–	·	9.5	–	–	–	–	–
CN(Cc1ccccc1)S(=O)(=O)c1cccc(C(=O)OCC2CCCCC2)c1	·	·	–	·	·	·	·	·
CCN(CC)S(=O)(=O)c1ccc(C(=O)NNC(=O)c2cccs2)cc1	–	–	10.8	–	–	–	–	–
CCN1CCc2c(OCC(=O)N3CCC(C)CC3)cccc2C1=O	–	–	8.4	–	–	–	–	–
CCCC[C@H]1C2CC(OC(=O)Nc3cccc(Cl)c3)C(C2)[C@H]2CCCCN21 (stereo partly specified)	·	·	–	·	·	·	·	·
CC(CCc1ccccc1)NC(=O)C(=O)Nc1ccccc1 (stereo unspecified)	–	–	8.9	–	–	–	11	9.8
COc1cc(NC(=O)c2cc3ccccc3o2)ccc1NC(=O)c1ccco1	·	–	–	–	·	–	·	·
